Assays:
J774.A1 [1] = test: Antiinflammatory activity in mouse J774A1 cells assessed as inhibition of LPS-induced NO release at 1 ug/ml after 24 hrs treated 1 hr before LPS challenge relative to LPS; type: functional
Method in brief: (§1)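 J774A.1 cells (5.0 × 10⁴/well) adhered 2 h at 37 °C, 5% CO₂. Compounds added 1 h before and simultaneously with E. coli LPS (6 × 10³ U/mL) to induce iNOS. Nitrite accumulated in medium was measured 24 h after LPS with Griess reagent against a sodium nitrite standard curve made in culture medium. Expressed as % inhibition versus LPS-only cells. L-NAME (1 µM) was the reference.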

[2] = Antiproliferative activity against mouse J774A1 cells assessed as cell viability at 100 ug/ml after 72 hrs by MTT assay relative to LPS; type: cell-based, J774.A1
Method in brief: (§2)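 J774A.1 cells (3.5 × 10⁴/well) adhered 2 h at 37 °C, 5% CO₂. Medium was renewed, then serial dilutions of compound were added for 72 h. MTT was added for a further 3 h, formazan was dissolved in 50% DMF/20% SDS (pH 4.5), and OD was read at 620 nm. % dead cells = 100 − (OD treated/OD control) × 100. A cell-free control tested for MTT interference.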

J774.A1 [3] = test: Antiinflammatory activity in mouse J774A1 cells assessed as inhibition of LPS-induced NO release at 10 ug/ml after 24 hrs treated 1 hr before LPS challenge relative to LPS; type: functional; method in brief: as §1
[4] = Antiproliferative activity against mouse J774A1 cells assessed as cell viability at 1 ug/ml after 72 hrs by MTT assay relative to LPS; type: cell-based, J774.A1; method in brief: as §2
[5] = Antiproliferative activity against mouse J774A1 cells assessed as cell viability at 10 ug/ml after 72 hrs by MTT assay relative to LPS; type: cell-based, J774.A1; method in brief: as §2
J774.A1 [6] = test: Antiinflammatory activity in mouse J774A1 cells assessed as inhibition of LPS-induced NO release at 100 ug/ml after 24 hrs treated 1 hr before LPS challenge relative to LPS; type: functional; method in brief: as §1
J774.A1 [7] = test: Antiinflammatory activity in mouse J774A1 cells assessed as inhibition of LPS-induced NO release at 1 uM after 24 hrs treated 1 hr before LPS challenge relative to LPS; type: functional
Method in brief: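 J774A.1 murine macrophages plated at 5.0 × 10⁴ cells/well, adhered 2 h at 37 °C in 5% CO₂. Compounds (1-100 µg/mL) added 1 h before and simultaneously with E. coli LPS (6 × 10³ U/mL) to induce iNOS. After 24 h, nitrite in medium measured by Griess reagent against a sodium nitrite standard curve made in culture medium. Expressed as % inhibition versus LPS alone.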

SMILES	inhibition at 1 µg/mL (J774.A1 [1]) [%]	viability at 72 h, 100 ug/ml [2] [%]	inhibition at 10 µg/mL (J774.A1 [3]) [%]	viability at 72 h, 1 ug/ml [4] [%]	viability at 72 h, 10 ug/ml [5] [%]	inhibition at 100 µg/mL (J774.A1 [6]) [%]	inhibition at 1 µM (J774.A1 [7]) [%]
O=C(/C=C/c1ccc(O)c(O)c1)O[C@H]1[C@H](O)[C@@H](O[C@@H]2OC[C@](O)(CO)[C@H]2O)[C@H](OCCc2ccc(O)c(O)c2)O[C@@H]1CO [FUCATOSIDE A]	13.3	95	11.2	97.3	95.9	52.5	
O=C(/C=C/c1ccc(O)c(O)c1)O[C@H]1[C@H](O[C@@H]2OC[C@](O)(CO)[C@H]2O)[C@@H](O[C@@H]2OC[C@@H](O)[C@H](O)[C@H]2O)[C@H](OCCc2ccc(O)c(O)c2)O[C@@H]1CO [FUCATOSIDE B]	13.7	94.4	16.4	97.5	96.1	81.4	
O=C(/C=C/c1ccc(O)c(O)c1)O[C@H]1[C@H](O[C@@H]2OC[C@@](O)(CO)[C@H]2O)[C@@H](O[C@@H]2OC[C@@](O)(CO)[C@H]2O)[C@H](OCCc2ccc(O)c(O)c2)O[C@@H]1CO [FUCATOSIDE C]	4.4	94.3	31.8	96.4	96.8	93.7	
COC(=O)[C@@H](N)CCCNC(=N)N[N+](=O)[O-] [L-NAME]							46.6
Sc1ncnc2nc[nH]c12 [MERCAPTOPURINE ANHYDROUS]		31.8		44.1	38		
C[C@@H]1O[C@@H](O[C@H]2[C@H](OCCc3ccc(O)c(O)c3)O[C@H](CO)[C@@H](OC(=O)/C=C/c3ccc(O)c(O)c3)[C@@H]2O)[C@H](O)[C@H](O)[C@H]1O [PARVIFLOROSIDE A]	3.8	96.9	9	96.7	95.9	88.5	

Reference: ChEMBL document CHEMBL1153805, “Phenylethanoid glycosides from Lantana fucata with in vitro anti-inflammatory activity” (J Nat Prod, 2009)
